Screening data (PubChem BioAssay)
A1 inh: inhibitors of the anti-apoptotic protein A1, read as caspase activation; caspase activation, % (test concentration not listed); MEF A1-2A-BIM cells, Caspase-Glo 3/7 luminescence, 3 h; percent of clofoctol response, vehicle zero; AID 2462; 330,000 tested, 0.066% active;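 active = over half of replicate activation scores above 10%, or exactly half above 10 with the replicate mean above 10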
UPR CHOP act: apoptotic UPR (CHOP) activation; CHO-CHOP luciferase reporter, luminescence; percent of tunicamycin response over DMSO baseline; activation, % at 10 µM; 330,000 tested, 0.34% active; AID 449763;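 active = at 10 µM dose, activation of 40% or more, normalized to positive control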;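 also: 100% = tunicamycin at 10 µg/mL and 0% = DMSO alone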
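System: CHO CHOP reporter cells. Amount: 500 cells per well. Buffer or medium: F12 medium, 10% FBS. Compound dosing: one dose, 10 µM in 0.5% DMSO. Incubation: 6 h compound exposure at 37 °C after overnight seeding. Technique: Steady-Glo luciferase luminescence. Benchmarks: tunicamycin and DMSO controls.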
CHOP inhibitor: CHOP inhibition in unfolded protein response; inhibition, % at 10 µM; 220,000 tested, 3.8% active; CHO-K1 CHOP-promoter luciferase, tunicamycin-induced, 15-18 h;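 active = compounds that reduced the stress-induced luciferase reporter signal by more than about 70% of percent inhibition, limit read from the data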;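 also: 0% = tunicamycin plus vehicle and 100% = wells without tunicamycin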
UPR XBP1 act: adaptive UPR (XBP1) activation; CHO-XBP1 luciferase reporter, IRE1-XBP1 UPR activation, luminescence; percent of tunicamycin response, DMSO as zero; activation, % at 20 µM; 330,000 tested, 0.33% active; AID 463104;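 active = versus positive control, 20 µM dose yields 30% or more activation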;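 also: 100% = tunicamycin at 10 µg/mL and 0% = DMSO only wells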
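Material: CHO cell line with stable XBP1 luciferase reporter; buffer or medium: F12 medium containing 10% fetal bovine serum; compound: single point, 20 µM final compound, 1% DMSO; incubation: 6 h treatment, 37 °C; measured by: glow luminescence from Steady-Glo reagent; evaluation: activation, % of tunicamycin; control set: tunicamycin high, DMSO low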
CHOP UPR conf: confirmation of apoptotic unfolded protein response (CHOP) activators | shares compounds with UPR CHOP act | CHO-CHOP cells, CHOP-luciferase reporter luminescence; percent of tunicamycin response, DMSO as zero | activation, % at 10 µM | 1,000 tested, 64% active; in the data active = activation above about 33%;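 also: 0% = DMSO wells and 100% = tunicamycin 10 µg/mL wells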
Starred values were filed as active, the others as inactive. This excerpt belongs to a sample that is enriched for hits.

What do the screens show for `O=C(CNC(=O)c1ccc(Cl)cc1)OCn1nnc2ccccc2c1=O`?
A1 inh: 0; UPR CHOP act: -1; UPR XBP1 act: -2

Results for CCCCCn1c(CN2CCN(C)CC2)nc2c1c(=O)n(C)c(=O)n2C ?
A1 inh: 0; UPR CHOP act: -1; CHOP inhibitor: 18; UPR XBP1 act: 2

How did CCOc1cccc2sc(N(CCCN(C)C)C(=O)c3ccc(S(=O)(=O)N(C)Cc4ccccc4)cc3)nc12 do in these assays?
A1 inh: 0; UPR CHOP act: 5; UPR XBP1 act: 27

How did O=C(N/N=C/c1ccccn1)c1ccc(Cl)c(Cl)c1 do in these assays?
A1 inh: 1; UPR CHOP act: 208*; UPR XBP1 act: 1; CHOP UPR conf: 233*

What do the screens show for `COc1cccc(N=Nc2ccc3cccnc3c2O)c1`?
A1 inh: -8; UPR CHOP act: 127*; UPR XBP1 act: 4; CHOP UPR conf: 86*

Results for Cc1ccc2c(c1)N(Cc1ccc3c(c1)OCO3)C(=O)C(C)O2 (stereo not given) ?
A1 inh: 1; UPR CHOP act: -2; CHOP inhibitor: -5; UPR XBP1 act: 0

What do the screens show for `COc1ccc(CCNC(=O)c2cc3c(=O)n4cccc(C)c4nc3n(Cc3ccco3)c2=N)cc1OC`?
A1 inh: -2; UPR CHOP act: 245*; UPR XBP1 act: 1; CHOP UPR conf: 1

How did O=C(CCl)Nc1ccc(-c2ccccc2)cc1 do in these assays?
A1 inh: -1; UPR CHOP act: 43*; CHOP inhibitor: -49; UPR XBP1 act: 2; CHOP UPR conf: 47*

What do the screens show for `Oc1ccc(/C=N/N(c2ccccc2)c2ccccc2)cc1O`?
A1 inh: 1; UPR CHOP act: 107*; UPR XBP1 act: 9; CHOP UPR conf: 33*

What do the screens show for `Cc1cc(O)ccc1NC(=O)c1ccccc1`?
A1 inh: 0; UPR CHOP act: -1; CHOP inhibitor: -18; UPR XBP1 act: -2

How did N#Cc1cccc(NC(=O)c2cncn2-c2ccccc2)c1 do in these assays?
A1 inh: -1; UPR CHOP act: -2; UPR XBP1 act: 0

What do the screens show for `Cc1ccc2ccc(C(Nc3ccccn3)c3ccccc3)c(O)c2n1` (stereo not given)?
UPR CHOP act: 3; CHOP inhibitor: -51; UPR XBP1 act: 2

What do the screens show for `COC(=O)c1cc(=O)n(Cc2ccco2)c(=Nc2ccc(F)c(Cl)c2)s1`?
A1 inh: 1; UPR CHOP act: 55*; CHOP inhibitor: 29; UPR XBP1 act: 7; CHOP UPR conf: 54*

What do the screens show for `COc1cc(Cl)c(C)cc1NCC(=O)Nc1cccc(S(=O)(=O)N2CCCC2)c1`?
A1 inh: 1; UPR CHOP act: -1; UPR XBP1 act: -3

What do the screens show for `O=C(CN1C(=O)NC2(CCCCC2)C1=O)NCCCSc1ccccc1`?
A1 inh: 0; UPR CHOP act: 1; UPR XBP1 act: -3

Results for O=C(CSc1ccc(Br)cc1)NC1CCCCCC1 ?
A1 inh: 0; UPR CHOP act: 0; UPR XBP1 act: 1

Results for COC(=O)C(=Cc1ccc(OCc2ccc([N+](=O)[O-])cc2)c(OC)c1)C(=O)OC ?
A1 inh: 0; UPR CHOP act: 334*; CHOP inhibitor: -25; UPR XBP1 act: 4; CHOP UPR conf: 106*

Results for Cc1ccc(NC(=O)c2nc(S(=O)(=O)Cc3ccccc3C)ncc2Cl)cc1C ?
A1 inh: 2; UPR CHOP act: 237*; UPR XBP1 act: -10; CHOP UPR conf: 170*

How did COc1nc(N)nc(NC(=O)c2cccs2)c1N=O do in these assays?
A1 inh: 2; UPR CHOP act: 70*; UPR XBP1 act: -1; CHOP UPR conf: 62*

How did Cc1cccc(C(=O)NC(=S)NC(C)c2ccccc2)c1 (stereo not given) do in these assays?
A1 inh: 0; UPR CHOP act: 1; UPR XBP1 act: -1

Results for Cc1ccc(S(=O)(=O)CCC(=O)NCCC2=CCCCC2)cc1 ?
A1 inh: 0; UPR CHOP act: 0; UPR XBP1 act: 0

How did COc1cc2c(cc1OC)C(C(=O)NC(C)c1ccccc1)CC(=O)N2 (stereo not given) do in these assays?
A1 inh: 0; UPR CHOP act: 0; UPR XBP1 act: -2

How did C[C@@H]1CN([C@H](C)CO)C(=O)Cc2cc(NC(=O)Nc3ccccc3)ccc2O[C@@H]1CN(C)Cc1ccc2c(c1)OCO2 do in these assays?
A1 inh: 1; UPR CHOP act: 1; UPR XBP1 act: -2

What do the screens show for `CC(C)c1nnc(NC(=O)c2nc(S(=O)(=O)Cc3ccccc3)ncc2Cl)s1`?
UPR CHOP act: 62*; UPR XBP1 act: -9; CHOP UPR conf: 8

What do the screens show for `CC(=O)OCCCNc1cc(Sc2ccc(C)cc2)c2nonc2c1[N+](=O)[O-]`?
A1 inh: 1; UPR CHOP act: 149*; CHOP inhibitor: 109*; UPR XBP1 act: -6; CHOP UPR conf: -11

How did CC(C)[C@H](NC(=O)OC(C)(C)C)c1nnc(S(=O)(=O)Cc2c(F)cccc2Cl)o1 do in these assays?
A1 inh: 0; UPR CHOP act: 134*; UPR XBP1 act: -5; CHOP UPR conf: 95*

Results for CC(C)OCCCNC(=O)c1cn(C)c2ccc(S(=O)(=O)N(C)C3CCCCC3)cc2c1=O ?
A1 inh: 1; UPR CHOP act: 0; UPR XBP1 act: -6

How did CCOC(=O)c1c(-c2ccc(C)o2)csc1NC(=O)CN1CCCCC1 do in these assays?
A1 inh: 0; UPR CHOP act: 1; CHOP inhibitor: 35; UPR XBP1 act: -2

Results for C[C@@H](NC(=O)c1coc(=O)c(Br)c1)c1ccccc1 ?
A1 inh: -1; UPR CHOP act: 115*; CHOP inhibitor: 36; UPR XBP1 act: -9; CHOP UPR conf: 97*

Results for CCOC(=O)C1=C(C)N=c2s/c(=C\c3cccc(OCC(=O)O)c3)c(=O)n2C1c1ccccc1OC (stereo not given) ?
A1 inh: -1; UPR CHOP act: 0; UPR XBP1 act: 3

How did CCOC(=O)C(=Cc1ccc(OCc2ccc([N+](=O)[O-])cc2)c(OC)c1)C(=O)OCC do in these assays?
A1 inh: 3; UPR CHOP act: 219*; CHOP inhibitor: 66; UPR XBP1 act: 5; CHOP UPR conf: 247*

How did CCC(CO)Nc1nc(NCc2ccccc2)c2ncn(C(C)C)c2n1 (stereo not given) do in these assays?
CHOP inhibitor: 13

Results for CSCCC(NS(=O)(=O)c1ccccc1F)C(=O)N1CCCCCCC1 (stereo not given) ?
A1 inh: 1; UPR CHOP act: 1; UPR XBP1 act: -3

How did COc1cc(/C=C/C(=O)c2ccc([N+](=O)[O-])o2)ccc1O do in these assays?
A1 inh: 3; UPR CHOP act: 94*; UPR XBP1 act: -6; CHOP UPR conf: -6

How did CC1CN(c2cc(-c3ccccc3)c3ccccc3n2)CC(C)O1 (stereo not given) do in these assays?
A1 inh: 0; UPR CHOP act: -2; CHOP inhibitor: 46; UPR XBP1 act: -3

What do the screens show for `C/C(=N\NC(=O)COc1ccccc1-c1ccccc1)c1ccccn1`?
A1 inh: -1; UPR CHOP act: 105*; CHOP inhibitor: 37; UPR XBP1 act: 1; CHOP UPR conf: 205*
